Test results from PMC4981499 (Nature, 2014).
≈ marks a conversion by molar mass, not a printed value.

What was measured:
K. pneumoniae N11-2218 = experiment: MIC; type: cell-based; settings: meropenem alone; K. pneumoniae N11-2218 (CRE)
How it was run: (§1)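 Checkerboard microdilution with 8 concentrations each of meropenem and test compound in serial ½ dilutions, run in duplicate, and the mean was used. MIC was the lowest concentration with no growth. Each FIC was the concentration in the presence of the co-compound in a no-growth well divided by that compound's MIC; the FIC index is the sum of the two FICs.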

E. coli BW25113 = experiment: MIC; type: cell-based; settings: Escherichia coli
How it was run: as §1

[1] = test system: NDM-1-positive K. pneumoniae N11-2218; experiment: Mouse systemic infection, organ bacterial load; type: in vivo, CD1 mice; settings: s.c., spleen burden 48 h after infection
How it was run: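 Female CD1 mice, 7–9 weeks, infected i.p. with 2×10⁶ cfu K. pneumoniae N11-2218. Treated s.c. 30 minutes post infection with test compound, meropenem, their combination, or PBS. Euthanized at 48 h; spleen and liver were homogenized in PBS, serially diluted and plated on Brilliant Green agar for cfu counts.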

[2] = test system: NDM-1-positive K. pneumoniae N11-2218; experiment: Mouse lethal systemic infection, survival; type: in vivo, CD1 mice; settings: meropenem (10 mg/kg) alone or AMA (30 mg/kg) alone, single s.c. dose
How it was run: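 Female CD1 mice, 7–9 weeks, randomized 5 per cage. Infected i.p. with 5×10⁷ cfu K. pneumoniae N11-2218. A single s.c. dose was given 30 minutes post infection: meropenem 10 mg/kg, test compound 30 mg/kg, their combination, or PBS. Mice were monitored for endpoint until day 4. Preparation, infection and processing were done by two independent investigators for blinding.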

**Q.** For `C[C@@H](O)[C@H]1C(=O)N2C(C(=O)O)=C(S[C@@H]3CN[C@H](C(=O)N(C)C)C3)[C@H](C)[C@H]12` [meropenem], which MIC (K. pneumoniae N11-2218) is on record?
**A.** 32 µg/mL (≈ 83.4 µM)

**Q.** What about the MIC (E. coli BW25113) of the same molecule?
**A.** 0.008 to 0.016 µg/mL (≈ 0.0209 to 0.0417 µM)

**Q.** What about the “Response of infection to meropenem monotherapy” value [1] of the same molecule?
**A.** resistant to meropenem monotherapy at doses below 50 mg/kg

**Q.** And the “Prevention of lethal infection by monotherapy” value [2]?
**A.** unable to prevent lethal infection
